In one experiment the test system is QG-56. Description: In vitro antitumor activity against QG-56 (human lung cancer) cells. In kind it is functional, cell-based. Summed up:
(§1)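 MTT assay of cell growth after 3 days of incubation. IC50 is the dose that inhibits growth of 50% of the cultivated cells, given in ng/mL.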

In a further experiment the test system is HOC-21 cell line. Description: In vitro antitumor activity against HOC-21 (human ovarian cancer) cells. The experiment is classed as functional, cell-based. Summed up: as §1
A further experiment concerns P388. The experiment can be described thus: In vitro antitumor activity against P388 (murine leukemia) cells. In kind it is functional, cell-based. As to conditions: Mus musculus.
The target in experiment [1] is T1, DNA topoisomerase 1 (Homo sapiens) (UniProt P11387).
T1 sequence (whole entry): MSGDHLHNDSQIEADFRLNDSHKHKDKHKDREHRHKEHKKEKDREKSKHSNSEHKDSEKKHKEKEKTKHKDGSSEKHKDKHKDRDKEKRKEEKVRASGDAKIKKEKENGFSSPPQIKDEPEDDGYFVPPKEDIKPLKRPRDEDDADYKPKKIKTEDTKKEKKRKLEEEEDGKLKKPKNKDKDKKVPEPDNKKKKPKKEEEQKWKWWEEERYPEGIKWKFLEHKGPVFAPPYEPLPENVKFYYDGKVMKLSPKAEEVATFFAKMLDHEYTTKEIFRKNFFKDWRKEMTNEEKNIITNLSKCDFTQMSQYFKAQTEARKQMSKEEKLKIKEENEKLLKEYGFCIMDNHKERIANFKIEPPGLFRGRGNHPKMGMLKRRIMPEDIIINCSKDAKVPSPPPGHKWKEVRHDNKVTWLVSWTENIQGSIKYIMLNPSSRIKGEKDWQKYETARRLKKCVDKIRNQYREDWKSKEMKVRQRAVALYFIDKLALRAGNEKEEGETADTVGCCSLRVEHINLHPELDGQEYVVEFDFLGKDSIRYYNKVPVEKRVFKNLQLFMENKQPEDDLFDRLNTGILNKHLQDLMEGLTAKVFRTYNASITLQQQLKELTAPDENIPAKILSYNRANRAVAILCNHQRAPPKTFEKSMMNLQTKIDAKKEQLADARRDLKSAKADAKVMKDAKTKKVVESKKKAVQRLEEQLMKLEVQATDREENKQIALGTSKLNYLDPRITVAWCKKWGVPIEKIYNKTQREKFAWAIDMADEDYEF
The experiment can be described thus: Inhibition of topoisomerase-1 compared to SN-38. Summed up: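 DNA relaxation assay with topoisomerase I. IC50 is the concentration that inhibits 50% of the conversion of supercoiled DNA to its relaxed form. Values are given as the ratio of the test IC50 to the IC50 of SN-38.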

≈ marks a conversion by molar mass, not a printed value.

A word on the IC50: it is the midpoint of a concentration-inhibition curve. A higher IC50 goes with weaker potency. On to `CC[C@@]1(O)C(=O)OCc2c1cc1n(c2=O)Cc2c-1nc1ccc(OC)c3c1c2CCN3`, for which the IC50 with QG-56 was 10.6 ng/mL (≈ 0.0253 µM); with HOC-21 cell line it was 106 ng/mL (≈ 0.254 µM); in the experiment with P388, 10.7 ng/mL (≈ 0.0255 µM).

For the molecule `CC[C@@]1(O)C(=O)OCc2c1cc1n(c2=O)Cc2c-1nc1cc(OC)cc3c1c2CCC3`, in experiment [1], the Ratio came to 0.7. Further, the IC50 was found to be 1.32 ng/mL (≈ 0.00315 µM) in the experiment with QG-56, 17.4 ng/mL (≈ 0.0416 µM) with HOC-21 cell line and 1.01 ng/mL (≈ 0.00241 µM) with P388.

Turning to `CC[C@@]1(O)C(=O)OCc2c1cc1n(c2=O)Cc2c-1nc1cccc3c1c2CCS3`, the 50% inhibitory concentration (IC50) in the experiment on QG-56 is 1.71 ng/mL (≈ 0.00421 µM); in the experiment on HOC-21 cell line, 33 ng/mL (≈ 0.0812 µM); in the experiment with P388 it was 3.04 ng/mL (≈ 0.00748 µM).

Take `CC[C@@]1(O)C(=O)OCc2c1cc1n(c2=O)Cc2c-1nc1ccc(OC)c3c1c2CCN3C(C)=O`: the half-maximal inhibitory concentration (IC50) in the experiment on QG-56 is 29.8 ng/mL (≈ 0.0646 µM); in the experiment on HOC-21 cell line, > 500 ng/mL; with P388 it was > 62.5 ng/mL.

As for `CC[C@@]1(O)C(=O)OCc2c1cc1n(c2=O)Cc2c-1nc1cccc3c1c2CCC3`, in experiment [1], the Ratio was found to be 4. The half-inhibitory concentration (IC50) in the experiment on QG-56 was found to be 1.63 ng/mL (≈ 0.0042 µM); in the experiment on HOC-21 cell line, 92.9 ng/mL (≈ 0.239 µM); in the experiment with P388, 5.23 ng/mL (≈ 0.0135 µM).

With `CC[C@@]1(O)C(=O)OCc2c1cc1n(c2=O)Cc2c-1nc1cc(Cl)cc3c1c2CCC3`, the Ratio in experiment [1] was 0.23. Besides, the concentration for half-maximal inhibition (IC50) was determined as 0.53 ng/mL (≈ 0.00125 µM) with QG-56, 14 ng/mL (≈ 0.0331 µM) in the experiment with HOC-21 cell line and 0.73 ng/mL (≈ 0.00173 µM) in the experiment with P388.

Consider `CC[C@@]1(O)C(=O)OCc2c1cc1n(c2=O)Cc2c-1nc1cc(F)c(C)c3c1c2CCC3`, for which, in experiment [1], the Ratio worked out at 0.51. Besides, the concentration for half-maximal inhibition (IC50) in the experiment on QG-56 was found to be 0.17 ng/mL (≈ 0.000404 µM); in the experiment on HOC-21 cell line, 2.06 ng/mL (≈ 0.0049 µM); in the experiment on P388, 0.22 ng/mL (≈ 0.000523 µM).

Consider `CC[C@@]1(O)C(=O)OCc2c1cc1n(c2=O)Cc2c-1nc1ccc(O)c3c1c2CCS3`, for which, in experiment [1], the Ratio stood at 1.6. For the same molecule, the figures for the half-maximal inhibitory concentration (IC50) in the experiment on QG-56, with HOC-21 cell line and in the experiment with P388 were 3.68 ng/mL (≈ 0.00871 µM), 153 ng/mL (≈ 0.361 µM) and 8.63 ng/mL (≈ 0.0204 µM), respectively.

As to `CC[C@@]1(O)C(=O)OCc2c1cc1n(c2=O)Cc2c-1nc1cc(F)c(F)c3c1c2CCC3O` (some centres not stated), the Ratio in experiment [1] was 1.2. In addition, the IC50 worked out at 2.62 ng/mL (≈ 0.00595 µM) in the experiment with QG-56, 68.9 ng/mL (≈ 0.156 µM) in the experiment with HOC-21 cell line and 3.17 ng/mL (≈ 0.0072 µM) with P388.

On to `CC[C@@]1(O)C(=O)OCc2c1cc1n(c2=O)Cc2c-1nc1cc(C)cc3c1c2CCC3`, for which, in experiment [1], the Ratio turned out to be 3.6. Also, the IC50 in the experiment on QG-56 turned out to be 10.3 ng/mL (≈ 0.0256 µM); with HOC-21 cell line, 101 ng/mL (≈ 0.251 µM); in the experiment on P388, 5.05 ng/mL (≈ 0.0125 µM).

`CC[C@@]1(O)C(=O)OCc2c1cc1n(c2=O)Cc2c-1nc1cc(F)c(F)c3c1c2CCC3`: the Ratio in experiment [1] is 0.7. The half-inhibitory concentration (IC50) in the experiment on QG-56 was determined as 0.38 ng/mL (≈ 0.000895 µM); in the experiment with HOC-21 cell line it was 10.9 ng/mL (≈ 0.0257 µM); with P388 it was 0.48 ng/mL (≈ 0.00113 µM).

As to `CC[C@@]1(O)C(=O)OCc2c1cc1n(c2=O)Cc2c-1nc1ccc(O)c3c1c2CCC3`, the Ratio in experiment [1] came out at 0.47.

Turning to `CC[C@@]1(O)C(=O)OCc2c1cc1n(c2=O)Cc2c-1nc1cc(N)c(O)c3c1c2CCC3`, in experiment [1], the Ratio was determined as 2.6. Besides, the half-maximal inhibitory concentration (IC50) with QG-56 was 11.6 ng/mL (≈ 0.0277 µM); with HOC-21 cell line, > 500 ng/mL; with P388, > 62.5 ng/mL.

Turning to `CC[C@@]1(O)C(=O)OCc2c1cc1n(c2=O)Cc2c-1nc1ccc(OC)c3c1c2CCS3`, the IC50 in the experiment on QG-56 was 3.27 ng/mL (≈ 0.00749 µM); with HOC-21 cell line, 80.2 ng/mL (≈ 0.184 µM); in the experiment on P388, 6.49 ng/mL (≈ 0.0149 µM).

As for `CC[C@@]1(O)C(=O)OCc2c1cc1n(c2=O)Cc2cc3ccccc3nc2-1`, in experiment [1], the Ratio amounted to 0.39.

Regarding `CC[C@@]1(O)C(=O)OCc2c1cc1n(c2=O)Cc2c-1nc1ccc(N)c3c1c2CCC3`, in experiment [1], the Ratio came to 1.4. For the same molecule, the IC50 in the experiment on QG-56 amounted to 1.38 ng/mL (≈ 0.00342 µM); in the experiment on HOC-21 cell line it was 35.9 ng/mL (≈ 0.089 µM).

With `CCc1c2c(nc3ccc(O)cc13)-c1cc3c(c(=O)n1C2)COC(=O)[C@]3(O)CC` [7-ETHYL-10-HYDROXYCAMPTOTHECIN], the Ratio in experiment [1] turned out to be 1. For the same molecule, the IC50 in the experiment on QG-56 was 0.9 ng/mL (≈ 0.00229 µM); in the experiment with HOC-21 cell line it was 41.2 ng/mL (≈ 0.105 µM); in the experiment on P388 it was 1.44 ng/mL (≈ 0.00367 µM).

Take `CC[C@@]1(O)C(=O)OCc2c1cc1n(c2=O)Cc2c-1nc1ccc(N)c3c1c2CCO3`: in experiment [1], the Ratio stood at 1.2. Further, the values for the IC50 in the experiment on QG-56, with HOC-21 cell line and in the experiment with P388 were 0.71 ng/mL (≈ 0.00175 µM), 57.7 ng/mL (≈ 0.142 µM) and 2.6 ng/mL (≈ 0.00641 µM), respectively.

Regarding `CC[C@@]1(O)C(=O)OCc2c1cc1n(c2=O)Cc2c-1nc1ccc(N)c3c1c2CCS3`, the Ratio in experiment [1] is 0.9. Also, the half-inhibitory concentration (IC50) in the experiment on QG-56 is 0.4 ng/mL (≈ 0.000949 µM); in the experiment on HOC-21 cell line it was 8.37 ng/mL (≈ 0.0199 µM); with P388 it was 1.08 ng/mL (≈ 0.00256 µM).

`CC[C@@]1(O)C(=O)OCc2c1cc1n(c2=O)Cc2c-1nc1cc(O)cc3c1c2CCC3`: in experiment [1], the Ratio was found to be 0.17. For the same molecule, the concentration for half-maximal inhibition (IC50) in the experiment on QG-56 is 4.7 ng/mL (≈ 0.0116 µM); in the experiment on HOC-21 cell line, 20.6 ng/mL (≈ 0.0509 µM); with P388 it was 0.99 ng/mL (≈ 0.00245 µM).

`CC[C@@]1(O)C(=O)OCc2c1cc1n(c2=O)Cc2c-1nc1ccc(C#N)c3c1c2CCC3`: in experiment [1], the Ratio is 3.9. The IC50 was 4.21 ng/mL (≈ 0.0102 µM) in the experiment with QG-56, 73.5 ng/mL (≈ 0.178 µM) in the experiment with HOC-21 cell line and 8.14 ng/mL (≈ 0.0197 µM) in the experiment on P388.

`CC[C@@]1(O)C(=O)OCc2c1cc1n(c2=O)Cc2c-1nc1cc(F)cc3c1c2CCC3`: in experiment [1], the Ratio was 0.24. Besides, the values for the concentration for half-maximal inhibition (IC50) in the experiment with QG-56, in the experiment with HOC-21 cell line and in the experiment with P388 were 0.16 ng/mL (≈ 0.000394 µM), 3.39 ng/mL (≈ 0.00834 µM) and 0.26 ng/mL (≈ 0.00064 µM), respectively.
